From ChEMBL document CHEMBL4033718, “A novel serine racemase inhibitor suppresses neuronal over-activation in vivo” (Bioorg Med Chem, 2017)

target: T1, Serine racemase (Mus musculus) (UniProt Q9QZX7); assay: Inhibition of mouse serine racemase assessed as remaining enzyme activity by measuring D-serine production using L-serine as substrate at 1 mM incubated for > 8 hrs
T1 sequence (whole entry): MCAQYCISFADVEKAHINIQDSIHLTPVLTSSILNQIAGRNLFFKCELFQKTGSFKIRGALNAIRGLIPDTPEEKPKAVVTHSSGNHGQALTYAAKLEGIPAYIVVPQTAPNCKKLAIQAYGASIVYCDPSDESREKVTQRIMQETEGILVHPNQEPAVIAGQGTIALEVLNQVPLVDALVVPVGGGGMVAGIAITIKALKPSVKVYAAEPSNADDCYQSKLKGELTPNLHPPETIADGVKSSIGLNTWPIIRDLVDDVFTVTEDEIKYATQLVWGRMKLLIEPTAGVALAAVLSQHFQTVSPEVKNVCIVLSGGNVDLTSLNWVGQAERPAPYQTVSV
Method in brief: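 Recombinant mouse Srr, 1.25 µg, in 100 mM HEPES pH 8.0 with PLP, 1 mM MgCl2, 5 mM DTT, 1 mM ATP, 20 mM L-Ser and 1 mM inhibitor. Product derivatized with 0.05% DNP in 2 M HCl for 5 min at 30 °C, then EtOH and 10 M NaOH added. A515 read after 10 min at room temperature.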

| SMILES | Activity [%] |
| --- | --- |
| Cc1ccc(/C=C/S(=O)(=O)NCC(=O)OCc2ccc(Cl)c(Cl)c2)cc1 | 32 |
| Cc1ccc(CNC(=O)NCCNS(=O)(=O)c2cccc(Cl)c2)cc1 | 36 |
| O=C(COc1ccc(Cl)cc1)NCC(=O)Nc1ccc(F)c(F)c1F | 35 |

organism: Homo sapiens; assay: Inhibition of human serine racemase C2D2 mutant assessed as remaining enzyme activity by measuring D-serine production using L-serine as substrate at 1 mM incubated for > 8 hrs
Method in brief: (§1)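 Recombinant human SRR C2D2 mutant, 8 µg, in 100 mM HEPES pH 8.0 with PLP, 1 mM MgCl2, 5 mM DTT, 1 mM ATP and 20 mM L-Ser. Product derivatized with 0.05% DNP in 2 M HCl for 5 min at 30 °C, then EtOH and 10 M NaOH added. Absorbance at 515 nm read after 10 min at room temperature.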

| SMILES | Activity [%] |
| --- | --- |
| O=C(O)CC(=O)O [MALONIC ACID] | 63 |
| Cc1ccc(/C=C/C(=O)NC(=S)NNC(=O)Cc2cccs2)cc1 | 24 |
| Cc1ccc(/C=C/S(=O)(=O)NCC(=O)Nc2ccc(OCc3ccccc3)cc2)cc1 | 41 |
| O=C(/C=C/c1ccc(F)cc1)NC(=S)NNC(=O)Cc1ccccc1 | 45 |
| Cc1ccc(S(=O)(=O)Nc2ccccc2NC(=O)Nc2ccc(Cl)c(Cl)c2)cc1 | 77 |
| COc1cccc(OC)c1/C=C/C(=O)NC(=S)NNC(=O)Cc1cccs1 | 27 |
| O=C(/C=C/c1ccc(Cl)cc1)NC(=S)NNC(=O)Cc1cccs1 | 23 |
| O=C(Cc1cc(F)cc(F)c1)NNC(=S)NC(=O)Cc1ccccc1 | 55 |
| O=C(/C=C/c1cc(Br)cc(Br)c1)NC(=S)NNC(=O)CCc1ccccc1 | 44 |
| O=C(Cc1cccs1)NNC(=S)NC(=O)Cc1ccccc1 | 61 |
| O=C(/C=C/c1ccc(C(F)(F)F)cc1)NC(=S)NNC(=O)Cc1cccs1 | 44 |
| COc1cccc(OC)c1/C=C/C(=O)NC(=S)NNC(=O)Cc1ccccc1 | 32 |
| O=C(/C=C/c1ccc(F)cc1)NC(=S)NNC(=O)Cc1cccs1 | 22 |
| O=C(/C=C/c1cc(Br)cc(Br)c1)NC(=S)NNC(=O)Cc1ccccc1 | 20 |
| Cc1cccc(CC(=O)NNC(=S)NC(=O)Cc2ccccc2)c1 | 53 |
| O=C(Cc1ccc(F)cc1)NNC(=S)NC(=O)Cc1ccc(F)cc1 | 49 |
| COc1cccc(OC)c1/C=C/C(=O)NC(=S)NNC(=O)c1cccs1 | 31 |
| O=C(Cc1c(F)cccc1F)NNC(=S)NC(=O)Cc1ccccc1 | 61 |
| CC(C)c1ccc(/C=C/C(=O)NC(=S)NNC(=O)Cc2cccs2)cc1 | 28 |
| O=C(/C=C/c1ccc(F)cc1)NC(=S)NNC(=O)c1cccs1 | 46 |
| O=C(Cc1ccc(F)cc1)NNC(=S)NC(=O)Cc1ccccc1 | 62 |
| O=C(/C=C/c1c(F)cc(F)cc1F)NC(=S)NNC(=O)Cc1ccccc1 | 38 |
| O=C(/C=C/c1cc(Br)cc(Br)c1)NC(=S)NNC(=O)Cc1ccc(F)cc1 | 54 |
| O=C(/C=C/c1c(F)cc(F)cc1F)NC(=S)NNC(=O)Cc1cccs1 | 39 |

target: not listed separately; assay: Inhibition of human serine racemase C2D2 mutant assessed as remaining enzyme activity by measuring D-serine production using L-serine as substrate incubated for > 8 hrs; method in brief: as §1

| SMILES | IC50 [µM] |
| --- | --- |
| O=C(O)CC(=O)O [MALONIC ACID] | 770 |
| Cc1ccc(/C=C/S(=O)(=O)NCC(=O)Nc2ccc(OCc3ccccc3)cc2)cc1 | 270 |
| Cc1ccc(S(=O)(=O)Nc2ccccc2NC(=O)Nc2ccc(Cl)c(Cl)c2)cc1 | 280 |
| O=C(/C=C/c1cc(Br)cc(Br)c1)NC(=S)NNC(=O)Cc1ccccc1 | 140 |

test system: Mus musculus; assay: In-vivo inhibition of SRR in Arc-LucTg HL mouse brain assessed as reduction in kainate-induced NMDA-type glutamate receptor activation by measuring decrease in bioluminescence signal at 15 mg/kg, po incubated for 3 hrs followed by kainate treatment measured after 2 hrs relative to control; format: functional
Method in brief: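 Arc-Luc Tg hairless mice, baseline-imaged, then dosed 15 mg/kg p.o. in PEG-400 (vehicle controls) under 1.5% isoflurane. Basal imaging 3 h later, then kainate 20 mg/kg i.p. in saline. Luciferin EF 150 mg/kg i.p. Images at 2, 4 and 6 h: 60 s, 4×4 binning, ear-to-eye ROI, strongest of about 5 reads. Fold change vs 0 h; two-tailed t test.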

| SMILES | fold change (FC) |
| --- | --- |
| O=C(/C=C/c1cc(Br)cc(Br)c1)NC(=S)NNC(=O)Cc1ccccc1 | 1.4 |
